Source: ChEMBL document CHEMBL4364323, “Synthesis and biological evaluation of moxifloxacin-acetyl-1,2,3-1H-triazole-methylene-isatin hybrids as potential anti-tubercular agents against both drug-susceptible and drug-resistant Mycobacterium tuberculosis strains” (Eur J Med Chem, 2019)
Converted amounts (≈) assume the structure as drawn.

Experiments:
[1] = Selectivity index, ratio of CC50 for African green monkey Vero cells to MIC for Mycobacterium tuberculosis H37Rv; assay type: toxicity; settings: read-out: Selectivity Index
[2] = Cytotoxicity against African green monkey Vero cells incubated for 72 hrs by MTT assay; assay type: cell-based; settings: chlorocebus sabaeus
Method in brief: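 Compounds were dissolved in DMSO and tested at 128 to 4 μg/mL. VERO cells were grown in MEM with Earle's salts plus 10% FBS at 37 °C, 5% CO2, seeded at 1×10^4 cells/well and allowed to recover 24 h. Cells were then exposed to compound or drug-free medium for 72 h. Viability was read by MTT, and CC50 was calculated by Bliss analysis.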

[3] = Tmax in SPF ICR mouse at 100 mg/kg, sc; assay type: ADME, organism-based; settings: in vivo
Method in brief: (§1)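 Female SPF ICR mice (20-25 g) dosed once at 100 mg/kg by subcutaneous injection. Plasma concentration-time data were collected. Cmax, Tmax, t1/2 and AUC0-inf were taken directly from the experimental data.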

[4] = Half life in SPF ICR mouse at 100 mg/kg, sc; assay type: ADME, organism-based; settings: in vivo
[5] = molecular target: DNA gyrase subunit A/DNA gyrase subunit B (Mycobacterium tuberculosis (strain ATCC 25618 / H37Rv), UniProt P9WG45+P9WG47); assay: Inhibition of Mycobacterium tuberculosis DNA gyrase; assay type: protein-complex assay
CHO = assay: Cytotoxicity against CHO cells assessed as slight change in cell viability at 128 to 4 ug/ml; assay type: cell-based, Cricetulus griseus; settings: chinese hamster
[6] = AUC (0 to infinity) in SPF ICR mouse at 100 mg/kg, sc; assay type: ADME, organism-based; design: dose 100 mg/kg, route subcutaneous, time infinity; settings: in vivo; method in brief: as §1
[7] = Cmax in SPF ICR mouse at 100 mg/kg, sc; assay type: ADME, organism-based; design: dose 100 mg/kg, route subcutaneous; settings: in vivo; method in brief: as §1
[8] = tested on: Mycobacterium tuberculosis; assay: Antimycobacterial activity against Mycobacterium tuberculosis H37Rv incubated for 7 days by rapid direct susceptibility test; assay type: functional; settings: 168 h
Method in brief: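 Two-fold compound dilutions were mixed with MTB suspension containing 4×10 -3 mg cells per well and incubated at 37 °C in a wet box. MIC was read from the quantity and state of cells in each well under a continuous visual high-magnification system and was re-determined 7 days later.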

Sequence of DNA gyrase subunit A/DNA gyrase subunit B (P9WG45 whole entry): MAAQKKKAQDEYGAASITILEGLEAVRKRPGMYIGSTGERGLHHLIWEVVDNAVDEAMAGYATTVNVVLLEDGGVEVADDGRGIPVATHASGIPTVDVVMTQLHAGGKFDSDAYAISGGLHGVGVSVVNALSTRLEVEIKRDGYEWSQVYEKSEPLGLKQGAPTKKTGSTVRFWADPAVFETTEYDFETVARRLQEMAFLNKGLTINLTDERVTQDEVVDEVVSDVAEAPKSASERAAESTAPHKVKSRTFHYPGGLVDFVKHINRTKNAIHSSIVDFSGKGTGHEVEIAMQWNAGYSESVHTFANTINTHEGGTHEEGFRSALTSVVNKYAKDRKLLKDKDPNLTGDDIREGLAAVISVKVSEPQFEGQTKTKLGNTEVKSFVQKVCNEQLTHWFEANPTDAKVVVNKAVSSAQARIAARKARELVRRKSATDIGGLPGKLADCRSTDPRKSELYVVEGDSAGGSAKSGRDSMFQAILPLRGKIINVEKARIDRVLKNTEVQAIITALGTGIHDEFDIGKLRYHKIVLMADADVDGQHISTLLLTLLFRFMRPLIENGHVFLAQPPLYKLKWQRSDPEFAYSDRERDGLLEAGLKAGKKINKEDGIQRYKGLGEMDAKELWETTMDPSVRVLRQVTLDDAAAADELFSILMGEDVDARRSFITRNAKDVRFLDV
Sequence of DNA gyrase subunit A/DNA gyrase subunit B (P9WG47 whole entry): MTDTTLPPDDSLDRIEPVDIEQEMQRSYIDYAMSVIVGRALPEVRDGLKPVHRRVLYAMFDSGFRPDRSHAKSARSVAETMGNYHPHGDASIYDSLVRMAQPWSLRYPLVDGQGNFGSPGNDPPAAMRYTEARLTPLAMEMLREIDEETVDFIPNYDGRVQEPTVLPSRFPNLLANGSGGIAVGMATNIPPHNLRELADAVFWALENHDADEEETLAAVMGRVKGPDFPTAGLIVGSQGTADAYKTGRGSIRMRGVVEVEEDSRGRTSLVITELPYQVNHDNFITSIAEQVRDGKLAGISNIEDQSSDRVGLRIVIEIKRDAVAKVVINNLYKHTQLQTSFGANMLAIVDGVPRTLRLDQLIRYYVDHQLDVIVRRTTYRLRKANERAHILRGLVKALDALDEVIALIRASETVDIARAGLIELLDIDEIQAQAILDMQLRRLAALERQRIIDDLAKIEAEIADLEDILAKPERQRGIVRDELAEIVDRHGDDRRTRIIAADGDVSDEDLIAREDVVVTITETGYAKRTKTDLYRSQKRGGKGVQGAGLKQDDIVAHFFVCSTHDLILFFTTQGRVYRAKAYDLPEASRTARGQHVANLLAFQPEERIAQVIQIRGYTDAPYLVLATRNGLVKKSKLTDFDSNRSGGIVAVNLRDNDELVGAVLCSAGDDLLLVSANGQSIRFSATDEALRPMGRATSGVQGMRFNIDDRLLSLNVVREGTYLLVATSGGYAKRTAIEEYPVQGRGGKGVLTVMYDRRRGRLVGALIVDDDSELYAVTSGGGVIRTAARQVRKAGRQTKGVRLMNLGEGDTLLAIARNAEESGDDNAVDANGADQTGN

SMILES	selectivity ratio [1]	CC50 at 72 h [2] [µg/mL]	Tmax [3] [min]	half-life [4] [min]	IC50 [5] [µM]	Activity (CHO)	AUC(0-inf) [6] [ng·h/mL]	Cmax [7] [ng/mL]	MIC [8] [µg/mL]
CO/N=C1/C(=O)N(Cc2cn(CC(=O)N3CCC[C@@H]4CN(c5c(F)cc6c(=O)c(C(=O)O)cn(C7CC7)c6c5OC)C[C@@H]43)nn2)c2ccccc21	256	128 (≈ 183 µM)	39	186	8.59	Toxic	6440	3250	0.5 (≈ 0.716 µM)
COc1c(N2C[C@H]3CCCN(C(=O)Cn4cc(CN5C(=O)/C(=N/NC(N)=S)c6ccccc65)nn4)[C@H]3C2)c(F)cc2c(=O)c(C(=O)O)cn(C3CC3)c12	128	16 (≈ 21.5 µM)	52	258	6.73	Toxic	3270	1400	0.12 (≈ 0.162 µM)
COc1c(N2C[C@H]3CCCN(C(=O)Cn4cc(CN5C(=O)/C(=N/NC(N)=S)c6cc(F)ccc65)nn4)[C@H]3C2)c(F)cc2c(=O)c(C(=O)O)cn(C3CC3)c12	32	8 (≈ 10.5 µM)			10.5				0.25 (≈ 0.329 µM)
CO/N=C1/C(=O)N(Cc2cn(CC(=O)N3CCC[C@@H]4CN(c5c(F)cc6c(=O)c(C(=O)O)cn(C7CC7)c6c5OC)C[C@@H]43)nn2)c2ccc(F)cc21	32	32 (≈ 44.6 µM)							1 (≈ 1.4 µM)
COc1c(N2C[C@H]3CCCN(C(=O)Cn4cc(CN5C(=O)C(=O)c6cc(F)ccc65)nn4)[C@H]3C2)c(F)cc2c(=O)c(C(=O)O)cn(C3CC3)c12	16	16 (≈ 23.3 µM)							1 (≈ 1.45 µM)
COc1c(N2C[C@H]3CCCN(C(=O)Cn4cc(CN5C(=O)/C(=N/O)c6ccccc65)nn4)[C@H]3C2)c(F)cc2c(=O)c(C(=O)O)cn(C3CC3)c12	32	32 (≈ 46.7 µM)							1 (≈ 1.46 µM)
COc1c(N2C[C@H]3CCCN(C(=O)Cn4cc(CN5C(=O)/C(=N/O)c6cc(F)ccc65)nn4)[C@H]3C2)c(F)cc2c(=O)c(C(=O)O)cn(C3CC3)c12	8	16 (≈ 22.8 µM)							2 (≈ 2.85 µM)
COc1c(N2C[C@H]3CCCN(C(=O)Cn4cc(CN5C(=O)C(=O)c6cccc(F)c65)nn4)[C@H]3C2)c(F)cc2c(=O)c(C(=O)O)cn(C3CC3)c12	4	32 (≈ 46.5 µM)							8 (≈ 11.6 µM)
CO/N=C1/C(=O)N(Cc2cn(CC(=O)N3CCC[C@@H]4CN(c5c(F)cc6c(=O)c(C(=O)O)cn(C7CC7)c6c5OC)C[C@@H]43)nn2)c2c(F)cccc21	1	16 (≈ 22.3 µM)							16 (≈ 22.3 µM)
COc1c(N2C[C@H]3CCCN(C(=O)Cn4cc(CN5C(=O)/C(=N/O)c6cccc(F)c65)nn4)[C@H]3C2)c(F)cc2c(=O)c(C(=O)O)cn(C3CC3)c12	1	16 (≈ 22.8 µM)							16 (≈ 22.8 µM)
COc1c(N2C[C@H]3CCCN(C(=O)Cn4cc(CN5C(=O)C(=O)c6ccccc65)nn4)[C@H]3C2)c(F)cc2c(=O)c(C(=O)O)cn(C3CC3)c12	128	32 (≈ 47.8 µM)			5.97				0.25 (≈ 0.373 µM)
COc1c(N2C[C@H]3CCCN(C(=O)Cn4cc(CN5C(=O)/C(=N/NC(N)=S)c6cccc(F)c65)nn4)[C@H]3C2)c(F)cc2c(=O)c(C(=O)O)cn(C3CC3)c12	1	8 (≈ 10.5 µM)							8 (≈ 10.5 µM)
CO/N=C1/C(=O)N(Cc2cn(CC(=O)N3CCC[C@@H]4CN(c5c(F)cc6c(=O)c(C(=O)O)cn(C7CC7)c6c5OC)C[C@@H]43)nn2)c2ccc(C)cc21	16	64 (≈ 89.8 µM)							4 (≈ 5.61 µM)
COc1c(N2C[C@H]3CCCN(C(=O)Cn4cc(CN5C(=O)C(=O)c6cc(C)ccc65)nn4)[C@H]3C2)c(F)cc2c(=O)c(C(=O)O)cn(C3CC3)c12	32	64 (≈ 93.6 µM)							2 (≈ 2.93 µM)
COc1c(N2CCNC(C)C2)c(F)cc2c(=O)c(C(=O)O)cn(C3CC3)c12 (centres undefined) [GATIFLOXACIN]	128	64 (≈ 170 µM)			13.3				0.5 (≈ 1.33 µM)
NNC(=O)c1ccncc1 [ISONIAZID]	1024								0.12 (≈ 0.875 µM)
COc1c(N2C[C@@H]3CCCN[C@@H]3C2)c(F)cc2c(=O)c(C(=O)O)cn(C3CC3)c12 [MOXIFLOXACIN]			27				19200	10800	0.12 (≈ 0.299 µM)
CO[C@H]1/C=C/O[C@@]2(C)Oc3c(C)c(O)c4c(O)c(c(/C=N/N5CCN(C)CC5)c(O)c4c3C2=O)NC(=O)/C(C)=C\C=C\[C@H](C)[C@H](O)[C@@H](C)[C@@H](O)[C@@H](C)[C@H](OC(C)=O)[C@@H]1C [RIFAMPIN]	> 512	> 128							0.06 (≈ 0.0729 µM)
